# Laboratory results taken from ChEMBL document CHEMBL1154229 (Bioorg Med Chem Lett, 2009).
# Legend:
# [1] = target: T1, Bifunctional epoxide hydrolase 2 (Homo sapiens, UniProt P34913); assay: Inhibition of human soluble epoxide hydrolase
# T1 sequence (P34913 whole entry): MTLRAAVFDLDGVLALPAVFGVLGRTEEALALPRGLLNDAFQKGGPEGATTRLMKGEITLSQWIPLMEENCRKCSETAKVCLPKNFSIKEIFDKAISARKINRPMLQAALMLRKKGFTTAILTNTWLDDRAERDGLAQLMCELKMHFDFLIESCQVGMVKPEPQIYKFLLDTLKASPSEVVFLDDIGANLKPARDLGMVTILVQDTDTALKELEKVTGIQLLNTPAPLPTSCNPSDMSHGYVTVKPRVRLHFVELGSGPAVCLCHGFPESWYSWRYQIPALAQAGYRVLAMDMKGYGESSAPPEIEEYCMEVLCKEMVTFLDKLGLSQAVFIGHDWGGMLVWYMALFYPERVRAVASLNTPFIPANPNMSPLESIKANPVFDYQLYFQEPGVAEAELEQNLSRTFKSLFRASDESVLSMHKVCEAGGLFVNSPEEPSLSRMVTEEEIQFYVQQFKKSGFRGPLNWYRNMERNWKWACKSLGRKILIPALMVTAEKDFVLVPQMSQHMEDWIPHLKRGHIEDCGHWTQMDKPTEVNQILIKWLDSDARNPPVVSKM
# [2] = Inhibition of potassium channel IKr
# Cytochrome P450 2C9 = Cytochrome P450 2C9 (Homo sapiens, UniProt P11712); assay: Inhibition of CYP2C9; format: ADME
# Epoxide hydrolase 1 = target: T2, Epoxide hydrolase 1 (Homo sapiens, UniProt P07099); assay: Inhibition of human microsomal epoxide hydrolase
# T2 sequence (P07099 whole entry): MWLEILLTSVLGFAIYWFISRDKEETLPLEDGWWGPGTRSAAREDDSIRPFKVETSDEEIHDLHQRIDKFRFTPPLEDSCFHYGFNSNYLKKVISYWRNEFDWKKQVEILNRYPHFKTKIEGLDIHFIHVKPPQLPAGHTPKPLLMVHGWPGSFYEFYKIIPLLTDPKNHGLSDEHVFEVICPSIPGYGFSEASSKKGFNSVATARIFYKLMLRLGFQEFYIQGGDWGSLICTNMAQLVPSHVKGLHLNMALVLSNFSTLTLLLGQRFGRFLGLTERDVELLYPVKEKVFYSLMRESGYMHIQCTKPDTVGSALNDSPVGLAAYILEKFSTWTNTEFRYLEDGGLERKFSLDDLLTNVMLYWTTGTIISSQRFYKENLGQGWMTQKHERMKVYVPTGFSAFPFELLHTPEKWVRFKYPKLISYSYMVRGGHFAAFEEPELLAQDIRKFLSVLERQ
# Procedure, shortened: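 Human mEH used as the counterscreen enzyme. Values come from one or two experiments, each in triplicate, with repeats within 20%.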
# Cytochrome P450 2D6 = Cytochrome P450 2D6 (Homo sapiens, UniProt P10635); assay: Inhibition of CYP2D6; format: ADME
# [3] = target: T1, Bifunctional epoxide hydrolase 2; assay: Inhibition of human soluble epoxide hydrolase in HEK293 cells assessed as DHET production; format: cell-based
# Procedure, shortened: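 Whole-cell 14,15-DHET production assay in HEK293 cells, run with or without 10% human serum. Values come from one or two experiments, each in triplicate, with repeats within 20%.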
# Cytochrome P450 3A4 = Cytochrome P450 3A4 (Homo sapiens, UniProt P08684); assay: Inhibition of CYP3A4; format: ADME
# [4] = target: Sodium channel protein type 5 subunit alpha (Homo sapiens, UniProt Q14524); assay: Inhibition of Nav1.5 channel
# [5] = target: T3, Bifunctional epoxide hydrolase 2 (Rattus norvegicus, UniProt P80299); assay: Inhibition of rat soluble epoxide hydrolase
# T3 sequence (P80299 whole entry): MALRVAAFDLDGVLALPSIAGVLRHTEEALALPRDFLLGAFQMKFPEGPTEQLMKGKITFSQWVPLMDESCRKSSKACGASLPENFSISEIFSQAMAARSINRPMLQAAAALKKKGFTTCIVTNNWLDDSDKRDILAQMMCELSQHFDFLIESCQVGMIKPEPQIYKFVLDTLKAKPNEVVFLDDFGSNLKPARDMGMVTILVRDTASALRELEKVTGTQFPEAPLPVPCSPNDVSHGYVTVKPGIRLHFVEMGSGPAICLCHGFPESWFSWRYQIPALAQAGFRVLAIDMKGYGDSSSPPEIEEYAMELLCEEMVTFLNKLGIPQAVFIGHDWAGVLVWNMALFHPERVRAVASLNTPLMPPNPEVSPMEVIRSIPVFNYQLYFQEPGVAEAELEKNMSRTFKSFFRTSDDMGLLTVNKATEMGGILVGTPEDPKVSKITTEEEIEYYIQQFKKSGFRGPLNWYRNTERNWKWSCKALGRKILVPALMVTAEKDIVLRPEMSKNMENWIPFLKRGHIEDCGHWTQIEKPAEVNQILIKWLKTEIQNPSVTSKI
# L-type calcium channel = assay: Inhibition of calcium channel diltiazem binding site
# Chain of Cytochrome P450 2D6 (P10635 whole entry): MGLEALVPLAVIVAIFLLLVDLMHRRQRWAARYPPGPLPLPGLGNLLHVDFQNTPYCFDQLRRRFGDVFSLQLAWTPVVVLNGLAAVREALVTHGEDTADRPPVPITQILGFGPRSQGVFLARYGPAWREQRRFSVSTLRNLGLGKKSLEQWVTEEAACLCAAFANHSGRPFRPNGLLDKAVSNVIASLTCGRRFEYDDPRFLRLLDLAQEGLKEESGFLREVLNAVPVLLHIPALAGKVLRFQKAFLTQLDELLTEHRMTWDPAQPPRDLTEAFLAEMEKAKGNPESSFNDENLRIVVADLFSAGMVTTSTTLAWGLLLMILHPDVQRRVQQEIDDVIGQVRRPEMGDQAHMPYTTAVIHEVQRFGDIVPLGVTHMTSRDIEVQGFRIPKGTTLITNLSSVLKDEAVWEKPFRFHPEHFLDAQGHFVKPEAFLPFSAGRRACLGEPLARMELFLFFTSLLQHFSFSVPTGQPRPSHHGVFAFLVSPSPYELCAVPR
# Chain of Cytochrome P450 2C9 (P11712 whole entry): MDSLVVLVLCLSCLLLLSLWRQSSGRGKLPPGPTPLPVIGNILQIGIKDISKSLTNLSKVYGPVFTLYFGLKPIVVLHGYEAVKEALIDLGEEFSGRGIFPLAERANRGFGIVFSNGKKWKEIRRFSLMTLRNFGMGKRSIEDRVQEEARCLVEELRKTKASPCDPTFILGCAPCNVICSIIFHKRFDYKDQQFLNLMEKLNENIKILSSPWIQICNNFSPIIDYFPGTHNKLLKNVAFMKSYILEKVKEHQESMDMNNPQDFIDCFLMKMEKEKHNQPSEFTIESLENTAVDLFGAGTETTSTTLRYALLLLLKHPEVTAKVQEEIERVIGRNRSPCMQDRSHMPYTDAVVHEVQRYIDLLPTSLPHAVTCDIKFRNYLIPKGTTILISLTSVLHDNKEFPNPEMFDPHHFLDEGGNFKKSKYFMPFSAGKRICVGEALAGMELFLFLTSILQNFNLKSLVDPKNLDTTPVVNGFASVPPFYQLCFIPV
# Chain of Cytochrome P450 3A4 (P08684 whole entry): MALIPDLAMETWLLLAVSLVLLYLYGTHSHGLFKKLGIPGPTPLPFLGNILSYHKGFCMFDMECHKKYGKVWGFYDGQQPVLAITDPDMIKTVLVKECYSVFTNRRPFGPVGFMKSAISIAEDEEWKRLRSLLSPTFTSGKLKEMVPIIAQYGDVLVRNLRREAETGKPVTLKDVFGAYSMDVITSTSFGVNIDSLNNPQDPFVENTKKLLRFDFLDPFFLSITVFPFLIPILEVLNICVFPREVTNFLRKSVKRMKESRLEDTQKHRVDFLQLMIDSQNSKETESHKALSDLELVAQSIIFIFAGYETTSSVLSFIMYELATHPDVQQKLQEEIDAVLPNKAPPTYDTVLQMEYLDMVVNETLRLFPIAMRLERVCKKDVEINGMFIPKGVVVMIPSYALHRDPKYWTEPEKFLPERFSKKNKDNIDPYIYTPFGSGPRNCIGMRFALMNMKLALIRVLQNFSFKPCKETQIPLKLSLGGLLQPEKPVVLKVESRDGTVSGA
# Chain of Sodium channel protein type 5 subunit alpha (Q14524 whole entry): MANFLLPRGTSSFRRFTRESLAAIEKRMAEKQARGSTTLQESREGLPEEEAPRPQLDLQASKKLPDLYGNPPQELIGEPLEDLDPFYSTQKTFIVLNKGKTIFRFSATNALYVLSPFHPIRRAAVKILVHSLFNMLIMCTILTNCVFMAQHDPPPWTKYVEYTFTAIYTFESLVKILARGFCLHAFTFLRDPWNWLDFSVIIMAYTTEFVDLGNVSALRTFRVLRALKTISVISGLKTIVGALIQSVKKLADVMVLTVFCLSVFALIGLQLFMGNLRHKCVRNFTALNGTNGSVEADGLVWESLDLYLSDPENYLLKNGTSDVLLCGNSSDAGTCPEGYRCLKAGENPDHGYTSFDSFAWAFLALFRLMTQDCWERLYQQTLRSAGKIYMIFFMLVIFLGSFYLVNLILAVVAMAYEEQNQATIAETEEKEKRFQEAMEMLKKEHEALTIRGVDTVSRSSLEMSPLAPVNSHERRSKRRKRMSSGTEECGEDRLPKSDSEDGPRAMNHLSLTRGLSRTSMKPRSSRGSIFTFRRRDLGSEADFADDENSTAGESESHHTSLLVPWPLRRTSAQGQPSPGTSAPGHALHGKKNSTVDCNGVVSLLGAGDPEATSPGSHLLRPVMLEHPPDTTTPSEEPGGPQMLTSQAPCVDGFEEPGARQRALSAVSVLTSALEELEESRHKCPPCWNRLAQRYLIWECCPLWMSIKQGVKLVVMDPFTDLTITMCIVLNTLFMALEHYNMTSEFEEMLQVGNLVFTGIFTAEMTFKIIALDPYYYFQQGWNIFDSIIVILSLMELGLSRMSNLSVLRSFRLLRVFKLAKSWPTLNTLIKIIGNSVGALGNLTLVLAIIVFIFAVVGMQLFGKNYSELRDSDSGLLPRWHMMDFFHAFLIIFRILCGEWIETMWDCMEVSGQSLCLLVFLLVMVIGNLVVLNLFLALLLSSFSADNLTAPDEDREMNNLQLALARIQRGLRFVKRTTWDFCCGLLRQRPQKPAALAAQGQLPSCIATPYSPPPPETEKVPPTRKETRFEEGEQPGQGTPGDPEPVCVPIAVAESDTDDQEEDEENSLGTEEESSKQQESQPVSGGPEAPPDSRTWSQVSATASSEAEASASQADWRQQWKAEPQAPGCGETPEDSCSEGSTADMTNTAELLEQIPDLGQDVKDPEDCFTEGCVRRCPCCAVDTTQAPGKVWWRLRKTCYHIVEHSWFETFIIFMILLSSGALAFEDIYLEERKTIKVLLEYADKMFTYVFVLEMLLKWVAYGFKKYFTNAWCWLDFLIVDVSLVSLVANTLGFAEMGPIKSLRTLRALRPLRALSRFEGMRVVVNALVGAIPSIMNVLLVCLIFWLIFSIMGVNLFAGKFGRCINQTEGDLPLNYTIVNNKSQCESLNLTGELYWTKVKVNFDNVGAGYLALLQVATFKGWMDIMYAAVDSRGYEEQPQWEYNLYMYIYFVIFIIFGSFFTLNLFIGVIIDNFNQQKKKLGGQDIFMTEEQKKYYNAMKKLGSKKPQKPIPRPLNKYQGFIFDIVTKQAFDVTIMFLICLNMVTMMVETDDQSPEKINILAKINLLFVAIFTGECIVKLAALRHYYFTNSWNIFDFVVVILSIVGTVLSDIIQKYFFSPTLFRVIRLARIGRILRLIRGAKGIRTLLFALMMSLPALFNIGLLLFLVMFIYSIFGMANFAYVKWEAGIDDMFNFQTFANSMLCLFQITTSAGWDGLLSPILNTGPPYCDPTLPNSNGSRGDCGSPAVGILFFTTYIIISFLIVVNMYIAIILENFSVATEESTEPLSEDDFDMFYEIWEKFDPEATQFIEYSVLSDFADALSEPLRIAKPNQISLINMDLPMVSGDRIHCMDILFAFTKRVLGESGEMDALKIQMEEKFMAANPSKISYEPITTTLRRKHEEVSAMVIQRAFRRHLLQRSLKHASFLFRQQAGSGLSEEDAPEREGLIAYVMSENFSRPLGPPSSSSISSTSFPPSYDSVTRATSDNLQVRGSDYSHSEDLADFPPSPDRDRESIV
Compound,IC50 [1],IC50 [2],IC50 (Cytochrome P450 2C9),IC50 (Epoxide hydrolase 1),IC50 (Cytochrome P450 2D6),IC50 [3],IC50 (Cytochrome P450 3A4),IC50 [4],IC50 [5],IC50 (L-type calcium channel)
CC1(c2ccccc2)CCCN(C(=O)NCCCc2cccnc2)C1 (stereo unspecified),0.007 µM,5 µM,> 10 µM,3 µM,> 10 µM,0.008 µM,< 10 µM,,,
O=C(O)CCC1(c2ccccc2C(F)(F)F)CCCN(C(=O)Nc2ccc(Cl)cc2)C1 (stereo unspecified),0.016 µM,> 30 µM,> 10 µM,> 100 µM,> 10 µM,< 0.001 µM,> 10 µM,> 10 µM,0.07 µM,> 30 µM
O=C(O)CC1(c2ccccc2)CCCN(C(=O)Nc2ccc(Cl)cc2)C1 (stereo unspecified),0.052 µM,> 30 µM,> 10 µM,> 100 µM,> 10 µM,0.038 µM,> 10 µM,> 10 µM,0.398 µM,> 30 µM
CC1(c2ccccc2)CCCN(C(=O)NCc2ccc(-c3ccccc3C(F)(F)F)cc2)C1 (stereo unspecified),0.008 µM,0.2 µM,< 10 µM,> 100 µM,> 10 µM,,< 10 µM,> 1 µM,0.011 µM,0.7 µM
CNC(=O)CCC1(c2ccccc2)CCCN(C(=O)Nc2ccc(Cl)cc2)C1 (stereo unspecified),,8 µM,10 µM,> 100 µM,> 10 µM,< 0.001 µM,10 µM,> 10 µM,0.032 µM,4 µM
O=C(O)CCC1(c2ccccn2)CCCN(C(=O)Nc2ccc(Cl)cc2)C1 (stereo unspecified),0.019 µM,> 30 µM,> 10 µM,,> 10 µM,,> 10 µM,> 10 µM,0.29 µM,> 30 µM
O=C(CCC1(c2ccccc2)CCCN(C(=O)Nc2ccc(Cl)cc2)C1)N1CCOCC1 (stereo unspecified),0.008 µM,29 µM,> 10 µM,,> 10 µM,< 0.001 µM,> 10 µM,> 10 µM,0.1 µM,26 µM
CC1(c2ccccc2)CCCN(C(=O)NCCc2ccc3nccnc3c2)C1 (stereo unspecified),,9 µM,< 10 µM,> 100 µM,10 µM,0.003 µM,< 10 µM,,0.019 µM,
CC1(c2ccccc2)CCCN(C(=O)Nc2ccc(-c3ccccc3)cc2)C1 (stereo unspecified),0.007 µM,21 µM,< 10 µM,,> 10 µM,,> 10 µM,< 10 µM,0.006 µM,0.9 µM
CC1(c2ccccc2)CCCN(C(=O)Nc2noc3ccccc23)C1 (stereo unspecified),,18 µM,< 10 µM,,> 10 µM,,> 10 µM,< 10 µM,0.207 µM,19 µM
O=C(O)CCCC1(c2ccccc2)CCCN(C(=O)Nc2ccc(Cl)cc2)C1 (stereo unspecified),,> 30 µM,> 10 µM,> 100 µM,> 10 µM,0.006 µM,> 10 µM,> 10 µM,0.176 µM,> 30 µM
O=C(O)CCC1(c2ccc(-c3ccccc3)cc2)CCCN(C(=O)Nc2ccc(OC(F)(F)F)cc2)C1 (stereo unspecified),,21 µM,< 10 µM,,> 10 µM,< 0.001 µM,> 10 µM,< 10 µM,0.413 µM,> 30 µM
O=C(O)CCC1(c2cccnc2)CCCN(C(=O)Nc2ccc(Cl)cc2)C1 (stereo unspecified),0.028 µM,> 30 µM,> 10 µM,,> 10 µM,,> 10 µM,> 10 µM,0.331 µM,> 30 µM
CC1(c2ccccc2)CCCN(C(=O)N[C@H]2C[C@@H]2c2ccccc2)C1 (stereo partly specified),0.001 µM,26 µM,< 10 µM,> 100 µM,,< 0.001 µM,< 10 µM,> 10 µM,0.004 µM,10 µM
O=C(Nc1ccc(Cl)cc1)N1CCCC(CCO)(c2ccccc2)C1 (stereo unspecified),0.001 µM,0.07 µM,< 10 µM,> 100 µM,10 µM,< 0.001 µM,> 10 µM,> 10 µM,0.015 µM,0.9 µM
O=C(O)CCCCC1(c2ccccc2)CCCN(C(=O)Nc2ccc(Cl)cc2)C1 (stereo unspecified),0.005 µM,> 30 µM,> 10 µM,> 100 µM,> 10 µM,< 0.001 µM,> 10 µM,> 10 µM,0.12 µM,> 30 µM
CC1(c2ccccc2)CCCN(C(=O)NCc2ccc(-c3cccc(Cl)c3)cc2)C1 (stereo unspecified),0.014 µM,2 µM,,22 µM,,,< 10 µM,,0.007 µM,
COC(=O)CCC1(c2ccccc2)CCCN(C(=O)Nc2ccc(Cl)cc2)C1 (stereo unspecified),< 0.001 µM,,,,,,,,0.003 µM,
N#CCCC1(c2ccccc2)CCCN(C(=O)Nc2ccc(Cl)cc2)C1 (stereo unspecified),,10 µM,> 10 µM,> 100 µM,> 10 µM,< 0.001 µM,> 10 µM,> 10 µM,0.016 µM,7 µM
CC1(c2ccccc2)CCCN(C(=O)NCc2ccc(-c3ccc4[nH]ccc4c3)cc2)C1 (stereo unspecified),,0.8 µM,< 10 µM,14 µM,10 µM,0.003 µM,> 10 µM,> 10 µM,0.006 µM,1 µM
O=C(O)CCC1(c2ccncc2)CCCN(C(=O)Nc2ccc(Cl)cc2)C1 (stereo unspecified),0.03 µM,> 30 µM,10 µM,> 100 µM,> 10 µM,,> 10 µM,> 10 µM,0.467 µM,> 30 µM
CC1(c2ccccc2)CCCN(C(=O)NCc2ccc(-c3ccccn3)cc2)C1 (stereo unspecified),0.001 µM,4 µM,< 10 µM,47 µM,10 µM,< 0.001 µM,< 10 µM,> 10 µM,0.003 µM,0.5 µM
O=C(CCC1(c2ccccc2)CCCN(C(=O)Nc2ccc(Cl)cc2)C1)Nc1nn[nH]n1 (stereo unspecified),0.0014 µM,27 µM,> 10 µM,> 100 µM,> 10 µM,0.0014 µM,> 10 µM,,0.034 µM,
O=C(O)CCC1(c2cccc(C(F)(F)F)c2)CCCN(C(=O)Nc2ccc(Cl)cc2)C1 (stereo unspecified),0.012 µM,> 30 µM,> 10 µM,> 100 µM,> 10 µM,,> 10 µM,> 10 µM,0.176 µM,> 30 µM
CCN(CC)C(=O)CCC1(c2ccccc2)CCCN(C(=O)Nc2ccc(Cl)cc2)C1 (stereo unspecified),0.003 µM,6 µM,> 10 µM,,> 10 µM,,< 10 µM,> 10 µM,0.031 µM,1 µM
CC1(c2ccccc2)CCCN(C(=O)Nc2ccncc2)C1 (stereo unspecified),0.55 µM,5 µM,> 10 µM,> 100 µM,> 10 µM,,< 10 µM,> 10 µM,0.349 µM,15 µM
